Screening results (PubChem)
Most compounds without a hit are left out; they make up all but 4.6% or so of the library.
TAAR1 agonist = agonists of human TAAR1; 360,000 compounds, 0.99% hits; activation, % at 3 µM; AID 624467; Q96RJ0; CHO RD-HGA16 TAAR1, Fluo-8 calcium fluorescence; vehicle wells 0%, saturating PEA agonist 100%;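 active means activation above the mean activation of all test compounds in the run plus 3 SD, cut at about 38% in these data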
Target sequence (Q96RJ0 whole entry, looked up): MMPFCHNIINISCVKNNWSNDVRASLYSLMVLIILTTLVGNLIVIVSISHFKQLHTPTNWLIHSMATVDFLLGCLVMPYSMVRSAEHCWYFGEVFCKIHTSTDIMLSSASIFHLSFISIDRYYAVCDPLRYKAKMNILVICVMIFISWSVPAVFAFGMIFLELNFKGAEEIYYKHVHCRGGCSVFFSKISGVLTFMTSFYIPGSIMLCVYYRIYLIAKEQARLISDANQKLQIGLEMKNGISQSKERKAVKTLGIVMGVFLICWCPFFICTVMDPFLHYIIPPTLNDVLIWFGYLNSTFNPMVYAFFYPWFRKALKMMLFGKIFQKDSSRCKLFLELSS
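System: CHO-derived RD-HGA16 cells with stable Gα16 and human TAAR1. Times: 17-24 h plating, Fluo-8 75 min 37 °C, 30 min RT. Measured by: calcium-sensitive Fluo-8 signal, excitation 470-495, emission 515-575 nm. Read-out basis: % activation relative to PEA EC100 response. Control set: DMSO and PEA EC100. Repeats: no replicates (n 1).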
OX1R antag-1 = OX1R (human) antagonism | O43613 | OX1R-expressing cells, FRET antagonist read-out | inhibition, % at 6.6 µM | 330,000 compounds, 1.8% hits | AID 485270; in the data active means inhibition mostly above about 38%, no sharp cut-off; inactive means mostly below about 40%
OX1R antag-2 = antagonists of human orexin 1 receptor; O43613; CHO/OX1R cells, Fluo-8 calcium fluorescence, orexin A; inhibition, % at 5 µM; 330,000 compounds, 0.43% hits; AID 434989;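 active means inhibition above its plate's threshold, mean inhibition of all tested compounds on the plate plus 3 SD, cut at about 37% in these data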
TAAR1 antagonist = human TAAR1 antagonism; Q96RJ0; CHO RD-HGA16 TAAR1, Fluo-8 calcium fluorescence, antagonist; inhibition, % at 3 µM; 360,000 compounds, 1.5% hits; AID 624466;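 active means inhibition above a per-plate cutoff, the mean inhibition of test compounds on that plate plus 3 SD, cut at about 49% in these data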
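System: CHO RD-HGA16 cells bearing hTAAR1. Reagent: EC80 β-phenethylamine stimulus. Schedule: seeding 17-24 h prior, 75-min 37 °C, 30-min RT dye loading. Signal: Fluo-8 intracellular calcium dye fluorescence, real-time kinetic reads. Read-out: % inhibition from peak post-agonist over basal fluorescence ratio. Benchmarks: vehicle wells and EC80 agonist wells. Replicates: n of 1.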
GPR7 antag = blocks human GPR7 receptor signaling; inhibition, % at 4.4 µM; 290,000 compounds, 1.1% hits; P48145; GPR7-expressing cells, fluorescence antagonist assay; in the data active means inhibition above about 16%, passing the limit was not always enough;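 further: cells stimulated with the agonist NPW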
Target sequence (P48145 whole entry, looked up): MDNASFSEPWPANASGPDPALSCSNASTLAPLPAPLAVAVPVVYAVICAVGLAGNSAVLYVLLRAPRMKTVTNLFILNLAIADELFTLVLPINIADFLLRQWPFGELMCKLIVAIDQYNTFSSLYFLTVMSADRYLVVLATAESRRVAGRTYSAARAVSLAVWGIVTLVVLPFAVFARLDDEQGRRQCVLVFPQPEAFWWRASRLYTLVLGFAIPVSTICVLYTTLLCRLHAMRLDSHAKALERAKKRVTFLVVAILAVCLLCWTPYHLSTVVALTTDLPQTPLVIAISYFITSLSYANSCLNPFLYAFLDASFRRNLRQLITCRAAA
CHO parental Ca = signal in parental CHO cells, OX1R antagonist counter-screen. parental CHO-K1, ATP-induced calcium, Fluo-8 fluorescence. inhibition, % at 5.6 µM. 330,000 compounds, 0.63% hits;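 active means inhibition above that plate's mean sample inhibition plus 3 SD, cut at about 26% in these data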
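Test system: untransfected parental CHO cell line; also added: ATP stimulus; dosing: 5.6 µM, single dose; signal: calcium-sensitive Fluo-8 fluorescence; measure: percent inhibition of ATP-evoked calcium rise, normalized to controls; benchmarks: low control ATP plus DMSO, high control DMSO only; replication: one well per compound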
TAAR1 ag conf = confirmation of human TAAR1 agonists | activation, % at 3 µM | shares compounds with TAAR1 agonist | AID 651783 | 2,400 compounds, 82% hits | CHO RD-HGA16 TAAR1, Fluo-8 calcium fluorescence; scaled: DMSO 0%, maximal phenethylamine 100%;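 active means activation above a cutoff set at the run's mean compound activation plus 3 SD, cut at about 39% in these data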
Ga16 nonsel ag = counter-screen for TAAR1 agonists: nonselective agonists in parental cells; 2,400 compounds, 50% hits; CHO-Ga16 parental, Fluo-8 calcium fluorescence; normalized to maximal ATP response, DMSO zero; activation, % at 3 µM; shares compounds with TAAR1 agonist;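 active means activation above the run cutoff, the mean activation over all tested wells plus 3 SD, cut at about 12% in these data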
TAAR1 desensitize = TAAR1 response desensitization, agonist counter-screen; shares compounds with TAAR1 agonist; CHO RD-HGA16 hTAAR1, Fluo-8 calcium, beta-PEA response inhibition; inhibition, % at 3 µM; 2,400 compounds, 46% hits;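 active means inhibition above the run cutoff, the mean inhibition of all test compounds plus 3 SD, cut at about 49% in these data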;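 further: beta-PEA stimulus applied at its EC80; loss of beta-PEA calcium signal after compound pretreatment read as receptor desensitization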
Ga16 nonsel ant = nonselective Ga16 antagonist in TAAR1 agonist counter-screen | inhibition, % at 3 µM | CHO-Ga16 ATP-induced calcium, Fluo-8 fluorescence | AID 651952 | shares compounds with TAAR1 agonist | 2,400 compounds, 39% hits;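 active means inhibition above the plate's mean compound inhibition plus 3 SD, computed per plate, cut at about 22% in these data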
A number is an active result; n = inactive; x = no result given.

SMILES | TAAR1 agonist | OX1R antag-1 | OX1R antag-2 | TAAR1 antagonist | GPR7 antag | CHO parental Ca | TAAR1 ag conf | Ga16 nonsel ag | TAAR1 desensitize | Ga16 nonsel ant
O=C(COC(=O)CSc1ccc(F)cc1)NCC1CCCCC1 | n | n | n | n | n | n | x | x | x | x
CCc1ccc2nc(N(CCCN(C)C)C(=O)c3ccc(S(=O)(=O)N4CCc5ccccc5C4)cc3)sc2c1 | n | n | n | n | n | n | x | x | x | x
COCCn1c(C)cc(C(=O)CSc2nc3ccccc3c(=O)[nH]2)c1C | n | n | n | n | n | n | x | x | x | x
Cn1cccc1/C=C1\CCC/C(=C\c2cccn2C)C1=O | 165 | n | 93 | 88 | n | 70 | n | 36 | n | 46
C(=N\NC1=Nc2cccc3cccc1c23)/c1ccccc1 | n | n | n | n | n | n | x | x | x | x
CCCNC(=O)c1ccc(N2CCC3(CC2)CC(c2ccccc2)=NO3)c(NC(=O)Cc2ccc(F)cc2)c1 | n | n | n | n | n | n | x | x | x | x
COc1ccc(C)cc1NC(=O)COC(=O)CCC(=O)c1cccs1 | n | n | n | n | x | n | x | x | x | x
Cc1ccccc1C(=O)N1CCN(c2ccc(NC(=O)c3cccc(OC(C)C)c3)cc2)CC1 | n | n | n | n | n | n | x | x | x | x
Cc1ccsc1/C=N\Nc1cn[nH]c(=O)c1Cl | 73.5 | n | n | 54.0 | n | n | 87.4 | n | 77.4 | n
Cc1ccc2nc(-c3ccccc3)cc(C(=O)N3CCc4ccccc4C3)c2c1 | 71.9 | n | n | n | n | n | 68.2 | n | n | n
CCCC[C@@H]1CNCCN1CCc1cccc2ccccc12 | 65.7 | n | n | 74.7 | x | n | 70.2 | n | 87.4 | n
Cc1ccc(/C=N\Nc2cn[nH]c(=O)c2Cl)cc1 | 40.8 | n | n | n | n | n | 62.2 | n | n | n
Clc1ccccc1-c1ccc2nccn2c1 | n | x | x | n | x | x | x | x | x | x
CCC(C(=O)Nc1ccc(C)cc1)c1ccccc1 (configuration not stated) | n | n | n | n | n | n | x | x | x | x
O=C(Nc1ccc(Cl)c(Cl)c1)N1CCC(N2CCCCC2)CC1 | n | n | n | n | n | n | x | x | x | x
CN(C)CCCNc1ncnc2scc(-c3ccccc3)c12 | n | n | n | n | n | n | x | x | x | x
CN(CCc1ccccc1)C(=O)c1ccc(NC(=O)Cc2cccc(NC(=O)C3CCN(S(=O)(=O)c4cccc([N+](=O)[O-])c4)CC3)c2)cc1 | 43 | x | x | n | x | x | 66 | n | n | n
CC(C)C[C@H]1CN=C(Nc2ccccc2)N1CC1CCCCCC1 | 48.9 | n | n | n | x | n | n | 16.0 | n | 22.1
OC(CNCCc1ccccc1)c1ccccc1 (configuration not stated) | 53.1 | n | n | n | n | n | n | n | n | n
COc1cccc(C(=O)Oc2cc(N)n(S(=O)(=O)c3ccc(C)cc3)n2)c1OC | 63.7 | n | n | n | n | n | 50.5 | 14.3 | n | n
CN(CCc1ccccc1)C(=O)CC1C(=O)NCCN1Cc1ccccn1 (configuration not stated) | 63 | x | x | n | x | x | 71 | n | 60 | n
N#Cc1ccc2c(=O)n(-c3ccccc3)sc2c1 | n | x | x | n | x | x | x | x | x | x
COc1ccccc1CCNC(=O)c1cc(C2CC2)nc2c1cnn2C(C)C | n | x | x | n | x | x | x | x | x | x
Cc1cc(C)n(-c2nc3ccccc3nc2NCCc2ccccc2)n1 | 61.3 | n | n | n | n | n | n | n | n | n
N#Cc1nc(COc2ccccc2F)oc1NCc1ccc(F)cc1 | n | n | n | n | n | n | x | x | x | x
SMILES | TAAR1 agonist | OX1R antag-1 | OX1R antag-2 | TAAR1 antagonist | GPR7 antag | CHO parental Ca | TAAR1 ag conf | Ga16 nonsel ag | TAAR1 desensitize | Ga16 nonsel ant
CCc1cnc(Nc2nc(C(N)Cc3ccc(Cl)cc3)cs2)nc1 (configuration not stated) | 51.2 | x | x | n | x | x | 70.1 | 31.8 | n | 28.0
O=C(O)COc1ccccc1/C=C1\SC(=S)N(NC(=O)c2ccccc2O)C1=O | n | n | n | n | x | n | x | x | x | x
CN(CCc1ccccc1)C(=O)c1[nH]c(C(F)(F)F)nc1-c1ccccc1 | 69.7 | x | x | n | x | x | 76.8 | n | n | n
Nc1ccc(Nc2ccc([N+](=O)[O-])cc2[N+](=O)[O-])cc1 | n | n | n | n | n | n | x | x | x | x
O=S(=O)(c1cccc(COc2ccc(Cl)cc2Cl)c1)N1CCOCC1 | n | n | n | n | n | n | x | x | x | x
OC(c1ccccc1)(C1CCCCC1)C(CN1CCOCC1)c1ccccc1 (configuration not stated) | 51.6 | n | n | n | n | n | 59.1 | 33.4 | n | n
COCOc1ccc(-c2ncc(OC)nc2NC(=O)c2ccsc2)cc1 | n | x | x | n | x | x | x | x | x | x
COC(=O)C1=CN(c2ccccc2OC)C(N)=C(C#N)C1c1cccc([N+](=O)[O-])c1 (configuration not stated) | n | x | x | n | x | x | x | x | x | x
CN(Cc1c(C(=O)N/N=C/c2cccc(F)c2)nnn1-c1nonc1N)C1CCCCC1 | n | n | n | n | n | n | x | x | x | x
CC(C)C(C(=O)NCc1ccccc1)N(C)Cc1ccc(Cl)c(Cl)c1 (configuration not stated) | n | x | x | n | x | x | x | x | x | x
COc1ccc(S(=O)(=O)N2CCN(c3ncccn3)CC2)cc1[N+](=O)[O-] | 94 | n | n | n | n | n | n | n | n | n
CCOC(=O)C1=C(N)n2c(s/c(=C/c3ccco3)c2=O)=C(C(=O)OC)C1c1ccco1 (configuration not stated) | 68.5 | n | n | n | n | n | 72.5 | 29.6 | 51.4 | 39.7
CCN1CCN(c2cc(SC(C)C)nc(-c3ccc(OC)cc3)n2)CC1 | 46.0 | x | x | n | n | x | 74.2 | 19.1 | n | n
COc1ccc(Br)c(C(=O)Nc2nc3ccccc3[nH]2)c1 | n | n | n | n | n | n | x | x | x | x
Cc1ccc(S(=O)(=O)N2C[C@H]3C(=O)C[C@@H](c4cccc(Cl)c4)N(S(=O)(=O)c4ccc(C)cc4)[C@H]3C[C@H]2c2cccc(Cl)c2)cc1 | n | x | x | n | x | x | x | x | x | x
N#Cc1ccc(S(=O)(=O)NC(=O)[C@H]2O[C@@H](n3ccc(=O)[nH]c3=O)[C@H](O)[C@@H]2O)cc1 | n | x | x | n | x | x | x | x | x | x
CC1=C(C(=O)N(C(C)C)C(C)C)CC(CC(=O)NCc2ccco2)C(=O)N1CCC1=CCCCC1 (configuration not stated) | n | x | x | n | x | x | x | x | x | x
